Experimental data of several laboratories.
Protocols differ between the studies behind these lines.
Target: Protein kinase C delta type (PRKCD, Homo sapiens, UniProt Q05655)

Compound | read-out | action | method | tested at | quantity | result
Oc1ccc(-c2nc(-c3ccncc3)c(-c3ccc(F)cc3)[nH]2)cc1 | cell-free assay |  |  | 0.5 µM | remaining signal | 99.3%
COc1cc(Cl)c(C(=O)N[C@@H](CN[C@H]2CC[C@@H](N)CC2)Cc2ccc(C#N)cc2)cc1-c1ccc(CN[C@H](C)c2ccc(C)cc2)o1 | enzyme activity | inhibitor |  | 1 µM | remaining activity | 100%
CNC(=O)c1cc(Oc2ccc(NC(=O)Nc3ccc(Cl)c(C(F)(F)F)c3)cc2)ccn1 | enzyme activity | inhibitor |  | 10 µM | inhibition | -6%
CC(C)c1ccc(NC(=O)c2cccs2)c(-c2nc3ccccc3[nH]c2=O)c1 | enzyme activity | inhibitor |  | 1 µM | activity vs control | 104%
CS(=O)(=O)NCC[C@H](NC(=O)c1cncc2c1cnn2-c1ccc(F)cc1)c1ccnc(S(C)(=O)=O)c1 | cell-free assay |  | competition with immobilised ligand | 1 µM | remaining binding | 76%
O=C(Nc1cnn(-c2csc(C(=O)NC3COC3)c2)c1)Nc1ccccc1Cl | enzyme activity | inhibitor |  | 5 µM | remaining activity | 112%
CCCOc1ccc(OC)c(F)c1C(=O)c1ccc(C(=O)N[C@@H]2CNC[C@H]2NC(=O)c2ccc3[nH]ncc3c2)cc1 | enzyme activity | inhibitor |  | 50 nM | remaining activity | 103%
Nc1c(C(=O)NCc2ccc(C(=O)NCCCC3CCCCC3)cc2)cnn1-c1ccccc1 | cell-free assay |  | competition with immobilised ligand | 0.1 µM | remaining binding | 88%
CN1CC(Oc2cnc(C#N)cc2-c2ccn3nc(NC(=O)C4CC4)cc3c2)C1 | enzyme activity | inhibitor |  | 1 µM | inhibition | 3%
O=C(O)[C@H]1[C@H](Cn2nnc3ccccc3c2=O)CC[C@@H]1C(=O)c1ccc(OCCC2CCOCC2)cc1 | cell-free assay |  | competition with immobilised ligand | 1 µM | remaining binding | 100%
CC/C(=N\NC(=O)NCc1cccc(O)c1)c1ccc(O)c(C)c1O | enzyme activity | inhibitor |  | 0.1 µM | inhibition | 24.6%
N#CCCc1ccc2c(c1)-c1[nH]c3ccc([N+](=O)[O-])cc3c1CC(=O)N2 | cell-free assay |  |  | 0.5 µM | remaining signal | 74.9%
Cn1cnc(Br)c1C1=CN(c2ncnc3[nH]cnc23)CCS1 | enzyme activity | inhibitor | radiometric | 50 nM | inhibition | 29%
Cn1c2ccccc2c2c3c(c4c5ccccc5n(CCC#N)c4c21)CNC3=O | cell-free assay |  |  | 0.5 µM | remaining signal | 41.9%
CO[C@@H](C)c1c(Nc2ccc([C@@H](N(C)C(=O)C3CCS(=O)(=O)CC3)C(F)(F)F)cc2)cnc2cc(Cl)nn12 | cell-free assay |  | competition with immobilised ligand | 1 µM | remaining binding | 90%
Cc1cnc(NC2CCOCC2)nc1-n1cnc(C(=O)NC(CN)c2cc(F)cc(Cl)c2)c1 (stereo not drawn) | enzyme activity | inhibitor | radiometric | 1 µM | remaining activity | 59%
C[C@@H](N)[C@H]1CC[C@H](C(=O)Nc2ccncc2)CC1 | enzyme activity | inhibitor | TR-FRET | 10 µM | inhibition | 82.5%
COc1cc2ncnc(Nc3ccc(Oc4ccccc4)cc3C)c2cc1OC | enzyme activity | inhibitor |  | 1 µM | inhibition | 11%
CC1=C(C#N)C(c2ccc3c(c2)c(NC(=O)c2ccccc2C)nn3C)C(C#N)=C(C)N1 | cell-free assay |  | competition with immobilised ligand | 1 µM | remaining binding | 100%
Cn1cncc1C1=CN(c2ncnc3[nH]cnc23)CCS1 | enzyme activity | inhibitor | radiometric | 2 µM | inhibition | 81.1%
c1ccc(N2CCN(Cc3nc4ccccc4[nH]3)CC2)nc1 | cell-free assay |  | competition with immobilised ligand | 1 µM | remaining binding | 100%
CC(C)(C)c1nc2c(s1)c1nc(N)ncc1c1ccc(NS(=O)(=O)c3c(F)cccc3F)c(F)c12 | enzyme activity | inhibitor | radiometric | 1 µM | remaining activity | 100%
CC(=O)C1=C(C)N(c2cccc(C(F)(F)F)c2)C(=O)N[C@@H]1c1ccc(C#N)nc1 | cell-free assay |  | competition with immobilised ligand | 1 µM | remaining binding | 100%
O=C1NC(=O)c2cc(Nc3ccc(F)cc3)c(Nc3ccc(F)cc3)cc21 | cell-free assay |  |  | 0.5 µM | remaining signal | 98.2%
